Active and inactive are the calls of the source. No cut-off for these calls is given here.
Tests used:
[1] = tested on: Lymphocyte; test: Induction of T cell activation marker CD69 expression in concanavalin-A activated CD4+ mouse spleen lymphocytes; type: functional, tissue-based
[2] = tested on: Lymphocyte; test: Induction of T cell activation marker CD69 expression in concanavalin-A activated CD8+ mouse spleen lymphocytes; type: functional, tissue-based
[3] = tested on: Rat2; test: Accumulation of Ras-GTP level in Rat2 cells expressing empty pBabePuro vector; type: functional, cell-based; conditions: Rattus norvegicus
Summary of the method: (§1)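 Rat2 fibroblasts (DMEM, 10% FBS) stably carrying retroviral pBabePuro, empty or with human RasGRP1 cDNA, exposed 10 min to 100 nM DAG analogue or DMSO vehicle. Ras-GTP measured by Ras-binding-domain pulldown with pan-Ras immunoblot; phospho-Erk p44/p42 and total Ras by immunoblot.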

[4] = target: T1, RAS guanyl-releasing protein 1 (Homo sapiens) (UniProt O95267); test: Induction of translocation of RasGRP1 to plasma membrane in HEK293 cells; type: cell-based
T1 sequence (whole entry): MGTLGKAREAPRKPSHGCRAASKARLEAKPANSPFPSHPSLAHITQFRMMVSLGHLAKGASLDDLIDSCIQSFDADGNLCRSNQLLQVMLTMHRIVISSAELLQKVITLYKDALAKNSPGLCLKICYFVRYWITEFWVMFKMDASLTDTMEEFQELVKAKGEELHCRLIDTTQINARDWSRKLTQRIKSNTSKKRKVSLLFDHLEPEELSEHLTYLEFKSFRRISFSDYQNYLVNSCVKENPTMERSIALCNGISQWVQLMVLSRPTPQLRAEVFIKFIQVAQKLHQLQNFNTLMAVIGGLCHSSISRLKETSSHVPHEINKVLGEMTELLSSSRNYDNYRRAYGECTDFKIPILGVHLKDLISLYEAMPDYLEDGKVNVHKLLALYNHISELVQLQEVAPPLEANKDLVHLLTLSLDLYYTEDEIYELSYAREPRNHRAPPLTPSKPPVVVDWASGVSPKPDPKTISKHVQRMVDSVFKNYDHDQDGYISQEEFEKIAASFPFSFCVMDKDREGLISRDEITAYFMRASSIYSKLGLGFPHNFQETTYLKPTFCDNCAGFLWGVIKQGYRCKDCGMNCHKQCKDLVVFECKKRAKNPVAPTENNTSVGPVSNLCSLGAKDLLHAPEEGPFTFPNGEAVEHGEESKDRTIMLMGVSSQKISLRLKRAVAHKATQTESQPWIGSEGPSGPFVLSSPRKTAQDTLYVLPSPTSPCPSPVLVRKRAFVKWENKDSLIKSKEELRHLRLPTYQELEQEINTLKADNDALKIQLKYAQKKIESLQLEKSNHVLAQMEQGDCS
Summary of the method: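 HEK-293 cells on glass coverslips transfected with 5 μg pEF-GFP-RasGRP1 (or pEF-GFP), after 48 h given 100 nM DAG analogue or DMSO for 10 min at 37 °C, fixed in 4% paraformaldehyde; GFP location imaged by confocal microscopy, at least five 0.45 μm slices per cell.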

[5] = tested on: Jurkat; test: Induction of T cell activation marker CD69 expression in Jurkat T cells at 100 nM; type: functional, cell-based; conditions: Homo sapiens
Summary of the method: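 Jurkat T cells kept in RPMI with 10% FBS, incubated overnight with 100 nM DAG analogue or DMSO, fixed in 2% paraformaldehyde, stained with PE-anti-CD69, surface CD69 read by FACS.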

[6] = tested on: Rat2; test: Induction of increase in Ras-GTP level in Rat2 cells expressing human […] at 100 nM; type: functional, cell-based; summary of the method: as §1
[7] = tested on: Thymocyte; test: Activation of ERK in knockout mouse RasGRP1- mutant thymocytes; type: functional, cell-based
Summary of the method: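 Thymocytes isolated in RPMI 1640 with 10% FBS from young wild-type or RasGRP1 knockout mice, given DMSO or DAG analogue for 10 min, then lysed and immunoblotted for phospho-Erk p44/p42.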

[8] = tested on: Thymocyte; test: Activation of ERK in wild type mouse thymocytes at 100 nM; type: functional, cell-based
Summary of the method: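 Wild-type mouse thymocytes (RPMI 1640, 10% FBS) exposed 10 min to DAG analogue at 100, 10 or 1 nM, then lysed; phospho-Erk p44/p42 detected by immunoblot.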

[9] = tested on: PBL; test: Induction of T cell activation marker CD69 expression in PBL cells; type: functional, cell-based; conditions: Homo sapiens
Summary of the method: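 Human peripheral blood lymphocytes from a healthy donor, isolated on Ficoll-hypaque, treated immediately overnight in RPMI with 100 nM DAG analogue or DMSO; fixed in 2% paraformaldehyde, co-stained for CD4 (FITC) and CD69 (PE), analysed by flow cytometry.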

## CCCCCCCCCCCCCC(=O)O[C@@H]1[C@@H](C)[C@@]2(O)[C@@H](C=C(CO)C[C@]3(O)C(=O)C(C)=C[C@@H]23)[C@@H]2C(C)(C)[C@]12OC(C)=O
[1]
  Activity: Active
[2]
  Activity: Active
[3]
  Activity: inactive
[4]
  Activity: Active
[5]
  Activity: Active
[6]
  Activity: Active
[7]
  Activity: inactive
[8]
  Activity: Active
[9]
  Activity: Active

## CCCCCCCC(=O)O[C@H]1/C(=C/C(=O)OC)CC2C[C@H]([C@H](O)CC)OC(=O)C[C@H](O)C[C@@H]3CCC[C@H](C[C@H]4CCO[C@H](/C=C/C(C)(C)[C@]1(O)O2)O4)O3
[1]
  Activity: Active
[2]
  Activity: Active
[3]
  Activity: inactive
[4]
  Activity: Active
[5]
  Activity: Active
[6]
  Activity: Active
[7]
  Activity: inactive
[8]
  Activity: Active
[9]
  Activity: Active

## CCCCCCCC(=O)O[C@H]1/C(=C/C(=O)OC)CC2C[C@H]([C@@H](CC)OC)OC(=O)C[C@H](O)C[C@@H]3CCC[C@H](C[C@H]4CCO[C@H](/C=C/C(C)(C)[C@]1(O)O2)O4)O3
[1]
  Activity: Active
[2]
  Activity: Active
[3]
  Activity: inactive
[4]
  Activity: Active
[5]
  Activity: Active
[6]
  Activity: Active
[7]
  Activity: inactive
[8]
  Activity: Active
[9]
  Activity: Active

Reference: ChEMBL document CHEMBL1149287, “Synthetic bryostatin analogues activate the RasGRP1 signaling pathway” (J Med Chem, 2004)
